For the data set, the system named is MS2 coat protein. The data set can be described thus: apparent Kd, MS2 coat protein; higher = weaker binding; RNA-MaP array; FMN 200 µM where present. The essentials:
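The apparent Kd is the median of filtered binding-curve fits, one per cluster, to green signal normalised to red-channel RNA signal and control-cluster median Fmax. The clusters were on Illumina sequencing chips, and stalled E. coli RNA polymerase had transcribed the designs on them. Titration used SNAP-549-labelled MS2 coat protein from 0.7 or 1.5 nM, doubling to 3 µM, without and then with constant ligand, in 100 mM Tris-HCl pH 7.5, 80 mM KCl, 4 mM MgCl2, BSA, DTT, yeast tRNA and Tween-20.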

Setting [1] is: designed as: OFF switch for flavin mononucleotide, no ligand.
Setting [2] is: ligand present: flavin mononucleotide, designed as: OFF switch for flavin mononucleotide.
Where [3] appears, read: designed as: ON switch for flavin mononucleotide, no ligand.
Setting [4] is: ligand present: flavin mononucleotide, designed as: ON switch for flavin mononucleotide.

As for “CCUUUGAAGAUCCUAAAUUUCGACAUGAGGAUCACCCAUGUGCAGGAUAUCGUGCCAGUGAUGUACGAGAAGGGCAGUCUCUGC”, the “apparent Kd” value is, setting by setting: under setting [1], 0.049 µM; under setting [2], 0.0535 µM.
Regarding “UCAAUUUUGCGAGGAUAUCGACCAUUCCUCUUUACAUGAGGAUCACCCAUGUUCUUUUUCUACAACGAGAAGGCGCUCAUAGUU”, the “apparent Kd” value under setting [1] worked out at 0.0555 µM and the “apparent Kd” value under setting [2] came out at 0.0671 µM.
Taken in the same sequence, the figures for “GGUGCCAUGUAGAAGGCAGAUCUGAUUCAGAUCUGAGGAUAUACAUGAGGAUCACCCAUGUAAAGCCACCGCACGAGAGUGCAA” were 0.0702 µM and 0.19 µM.
In the case of “GGAUAGGACAGAGGAUAUAUGUGCUAGAGAUACUAGCAAAAUUUCCUCACAUGAGGAUCACCCAUGUAGAAGGCUGUCCUAUCG”, the “apparent Kd” value under setting [1] was 0.0129 µM and the “apparent Kd” value under setting [2] was 0.022 µM.
Take “GGAUUACAUGAGGAUCACCCAUGUGAGGAUAUCGAUGUCCUGUCUUUAGUGCGGGACUCGAGAAGGCACUUGGA”: the “apparent Kd” value under setting [1] was 0.048 µM and the “apparent Kd” value under setting [2] came to 0.159 µM.
In the case of “UGUUGUAUUACAGGAUAUCUAGUAUUUUCAUUUAGAGAAGGGUAUUCACAUGAGGAUCACCCAUGUAUAUACGAGGAAGUUGUG”, the “apparent Kd” value under setting [3] was found to be 0.0437 µM and the “apparent Kd” value under setting [4] came out at 0.0454 µM.
For the sequence “ACGUUUUUUGAGGAUAUGCGAUAUUUUUUUAUCGUAGAAGGCGAUACAUGAGGAUCACCCAUGUUUAUGGGCAU”, the “apparent Kd” value under setting [1] is 0.197 µM and the “apparent Kd” value under setting [2] worked out at 0.204 µM.
Take “CGCUGUCACGCAGGAUAUGCAAUGGAUUACAUUGCAGAAGGGCGAUCACAUGAGGAUCACCCAUGUGUAGACAGUGAAGAAGAG”: the “apparent Kd” value by setting is: under setting [3], 0.738 µM; under setting [4], 0.0458 µM.
For “GGAUGUCAAAGACAUCCAAUUCGAACAUGAGGAUCACCCAUGUAGGAUAUGCUACUCAAAGAGUAGCAGAAGGACAUGUGCCUU”, the “apparent Kd” value runs as follows: under setting [1], 0.0306 µM; under setting [2], 0.213 µM.
“GCGCGCGUUGUGAGGAUAUUGUGUGUGAAAGCGCGCGAGAAGGCACAUGAGGAUCACCCAUGUAAGGUGUGUGU”: the “apparent Kd” value runs as follows: under setting [1], 0.455 µM; under setting [2], 0.392 µM.
Taken in the same sequence, the figures for “ACUAUACGAGGAUAUGCUGUCAAUACUAAGGAAUUAGUAUGACAUGAGGAUCACCCAUGUAGAAGGCGUAUACU” were 0.0278 µM and 0.0147 µM.
Consider “GCACAUGGCAUAGGAUAUAGUUCUAUUGUUUAAAUAGGUAGUUGGACUUAACUAGAAGGAUGUUACAUGAGGAUCACCCAUGUU”, for which the “apparent Kd” value reads like this: under setting [3], 0.0112 µM; under setting [4], 0.0113 µM.
“UUGGGAUGCAAGAAGGGUGACAUGAGGAUCACCCAUGUGUUGUGAAUUCUCGAGAUUUUAUGACCAUAGGAUAUUGCACCGAAC”: the “apparent Kd” value runs as follows: under setting [3], 0.0285 µM; under setting [4], 0.0122 µM.
In the case of “UUACAUACAAAGGUACAUGAGGAUCACCCAUGUUUAUUGGGAAGAAGGGUAACAGUAUUACAUAUAUAGGAUAUUUCACAAAUG”, the “apparent Kd” value under setting [3] came out at 0.0906 µM and the “apparent Kd” value under setting [4] came to 0.0698 µM.
Regarding “GUGUACAGAGGAUAUACUUAUGGAGUUACGAAAGUAACUUCACAUGAGGAUCACCCAUGUAGAAGGCUGUACAC”, the “apparent Kd” value is 0.0273 µM under setting [1] and 0.031 µM under setting [2].
Taken in the same sequence, the figures for “GGUUGGCGAGGAUAUACAUGAGGAUCACCCAUGUGAGAGAAAAAAGUGAGGAAGAAAAGUAGAAGGCGCUGACG” were 0.0281 µM and 0.123 µM.
With “UUAAAUCGAAACAUGAGGAUCACCCAUGUGUUGUAAUUAAUAUAGGAUAUGUGUAUACUUUUAUAAUAGAAGGAUGAUAAUACU”, the “apparent Kd” value under setting [3] worked out at 0.0174 µM and the “apparent Kd” value under setting [4] stood at 0.0121 µM.
As to “UAAUUGUGAGGAUAUUCGAAUAACACGGAGACGUGUUGUUCGGAGAAGGCACAUGAGGAUCACCCAUGUUCCUU”, the “apparent Kd” value amounted to 0.0175 µM under setting [1] and 0.102 µM under setting [2].
Taken in the same sequence, the figures for “GAUCUGUCGGUUGACCCAACAUGAGGAUCACCCAUGUAUGUGGAGGAUAUCUAGAUCUGCGGACGAGAGAAGGCCGCAUACGUU” were 0.069 µM and 0.421 µM.
With “GUCAGCUCGUGAGGAUAUACAACGCUGCUUCGGCAGUGUAUUAAGAUCACAUGAGGAUCACCCAUGUAGAAGGCACGAGCUGAU”, the “apparent Kd” value reads like this: under setting [1], 0.0151 µM; under setting [2], 0.284 µM.
As to “GGAAUAAAUGCAGGAUAUACGUGGAAAGCUUUCAACAUGAGGAUCACCCAUGUAGAAGGGCAUCUCCCGACCGAAGCGGAUCUC”, the “apparent Kd” value amounted to 0.0058 µM under setting [1] and 0.00627 µM under setting [2].
For the sequence “CCAGGCAGUGUGAGGAUAUGCUGGUCCUUGGAUCAGCAGAAGGCACAUGAGGAUCACCCAUGUGAAGAGCUUGG”, the “apparent Kd” value was determined as 0.0239 µM under setting [1] and 0.115 µM under setting [2].
Regarding “UUGGACGUCGUGGGAUAUGUAGGAUAUUCCUACAUGAGGAUCACCCAUGUUGACAUGGAAGAAGGACAGAAGGACGAUGUCCAU”, the “apparent Kd” value under setting [3] turned out to be 0.152 µM and the “apparent Kd” value under setting [4] turned out to be 0.00555 µM.
“CCUAUGUGAGGAUAUGGUGUUGGCCACAGGGAAAAGGUCCUCCAGAAGGCACAUGAGGAUCACCCAUGUCGUGG”: the “apparent Kd” value under setting [1] came out at 0.116 µM and the “apparent Kd” value under setting [2] is 0.127 µM.
Taken in the same sequence, the figures for “GUAAAUCAUGUAGGAUAUGCAUGGCGAAGCUACGCAGAAGGACAUGAGGAUCACCCAUGUUAUAGCUACCCAGUUCGGUGGCAA” were 0.102 µM and 0.22 µM.
Regarding “GAGAAGUCAGGAUAUGCUGCUCGUCACUUGCGUGAUGAGUAGCAGAAGGGACAUGAGGAUCACCCAUGUAAAGU”, the “apparent Kd” value amounted to 0.0517 µM under setting [1] and 0.0748 µM under setting [2].
As to “AGACUGAAUGUUAGGAUAUGGUUUCGGGUCUCGGACCAGAAGGAACAUGAGGAUCACCCAUGUGCCGUGGUUGU”, the “apparent Kd” value reads like this: under setting [1], 0.029 µM; under setting [2], 0.153 µM.
For “AGUGCUAUGUAGAAGGCAGAUCUGAUUCAGAUCUGAGGAUAUACAUGAGGAUCACCCAUGUUAUGCACCAGCACGAGAGUGCAG”, the “apparent Kd” value by setting is: under setting [1], 0.00924 µM; under setting [2], 0.0226 µM.
As for “UACAAUCUAUCUGAGGAUAUCAUGAAAAAAACAUGAGGAUCACCCAUGUGCAGGAAAACUGCAUAUGAGAAGGCAGAUAGAUUGA”, the “apparent Kd” value is, setting by setting: under setting [3], 0.873 µM; under setting [4], 0.0269 µM.
With “GCGGCUAGUGCAGGAUAUCGGCGCGUGUAGCGCCGAGAAGGGCACAUGAGGAUCACCCAUGUGAUCAAUCACUGCUAAGGCCGC”, the “apparent Kd” value is 0.00483 µM under setting [1] and 0.00491 µM under setting [2].
On to “UAAAAGACUAGCAAAUAGACCUUCACAUGAGGAUCACCCAUGUAGGAUAUGAGCAGAAAAUCUGCUCAGAAGGACAUGCUAGUC”, for which the “apparent Kd” value reads like this: under setting [1], 0.00338 µM; under setting [2], 0.0036 µM.
For “CGUGUUGACGAAGGAUAUGGAUACAUGAGGAUCACCCAUGUUUAAUUUGUGAUUUUGUUAAAGUACCAGAAGGUCGAAUACACG”, the “apparent Kd” value runs as follows: under setting [1], 0.142 µM; under setting [2], 0.118 µM.
In the case of “UUCAAUCACAUAGGAUAUAGAAUAAUAAUUUUUUACAUGAGGAUCACCCAUGUUUUAUUGGGUUUCUAGAAGGAUGAGUUAUUA”, the “apparent Kd” value runs as follows: under setting [3], 0.524 µM; under setting [4], 0.3 µM.
Turning to “AGCUAGGCAGGAUAUACGUAAAUGUCGAAAGACGUAUUGGGACAUGAGGAUCACCCAUGUAGAAGGGUCUAGCA”, the “apparent Kd” value turned out to be 0.0376 µM under setting [1] and 0.123 µM under setting [2].
With “GGAAAACAUGAGGAUCACCCAUGUGAAAACGUGGGAGGAUAUCGAUGGAAACCAUACUGUCGAGAAGGCCCAUGUC”, the “apparent Kd” value under setting [3] was found to be 0.0518 µM and the “apparent Kd” value under setting [4] came out at 0.018 µM.
With “ACCUUAAAAGUGAGGAUAUCUAGGGCCAAAUGGCCGGAGAAGGCACAUGAGGAUCACCCAUGUAACGCCAUGGA”, the “apparent Kd” value under setting [1] came out at 0.0137 µM and the “apparent Kd” value under setting [2] worked out at 0.0437 µM.

The values are drawn from the EternaBench riboswitch data.
